Experiments:
[1] = substrate: O=C(O)CC(=O)C(=O)O; assay: Binding affinity to Mycobacterium tuberculosis wild type CitA expressed in Escherichia coli cells assessed as Vmax by Michaelis-Menten analysis
Method in brief: (§1)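 His-tagged CitA (wild type or variant) was expressed in E. coli, purified by cobalt affinity and size exclusion, then dialysed against 20 mM Tris pH 8.0. Activity was measured by DTNB (300 μM) thiol detection of released CoA at 412 nm, with OAA and AcCoA substrates and 10 nM enzyme, in 50 mM Tris pH 8.0 at 25 °C. A no-enzyme control was run. Triplicate runs were fitted to Michaelis–Menten.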

[2] = substrate: O=C(O)CC(=O)C(=O)O; assay: Binding affinity to Mycobacterium tuberculosis wild type CitA expressed in Escherichia coli cells assessed as Kcat/Km by Michaelis-Menten analysis; method in brief: as §1
[3] = substrate: O=C(O)CC(=O)C(=O)O; assay: Binding affinity to Mycobacterium tuberculosis wild type CitA expressed in Escherichia coli cells assessed as apparent Km by Michaelis-Menten analysis; method in brief: as §1
[4] = substrate: O=C(O)CC(=O)C(=O)O; assay: Binding affinity to Mycobacterium tuberculosis wild type CitA expressed in Escherichia coli cells assessed as catalytic constant by Michaelis-Menten analysis; method in brief: as §1

B1: Putative citrate synthase 2 (Mycobacterium tuberculosis), P9WPD3 (protein)
chain: MTVVPENFVPGLDGVVAFTTEIAEPDKDGGALRYRGVDIEDLVSQRVTFGDVWALLVDGNFGSGLPPAEPFPLPIHSGDVRVDVQAGLAMLAPIWGYAPLLDIDDATARQQLARASVMALSYVAQSARGIYQPAVPQRIIDECSTVTARFMTRWQGEPDPRHIEAIDAYWVSAAEHGMNASTFTARVIASTGADVAAALSGAIGAMSGPLHGGAPARVLPMLDEVERAGDARSVVKGILDRGEKLMGFGHRVYRAEDPRARVLRAAAERLGAPRYEVAVAVEQAALSELRERRPDRAIETNVEFWAAVVLDFARVPANMMPAMFTCGRTAGWCAHILEQKRLGKLVRPSAIYVGPGPRSPESVDGWERVLTTA
Protein B1 has a Vmax [1] of 3.4 µM/min, a kcat/Km [2] of 400000 M⁻¹ s⁻¹ and a Km [3] of 14.3 µM. For the same protein, the kcat [4] was 5.67 s⁻¹.

Reference: ChEMBL document CHEMBL5257161, “Mycobacterium tuberculosis CitA activity is modulated by cysteine oxidation and pyruvate binding” (RSC Med Chem, 2023)
